What is called apparent Kd is the concentration giving half-maximal binding under the conditions of the assay.

The test system of this series is MS2 coat protein. As to the kind of experiment: apparent Kd, MS2 coat protein; higher = weaker binding; RNA-MaP array. In short, it runs like this: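 On an Illumina sequencing chip, sequenced DNA templates served for transcription of the designed RNAs, which were then bound at room temperature by fluorescently labeled MS2 coat protein at 1.5 nM to 3 μM, with or without input ligand. Apparent Kd is the median of the fits to each cluster's binding curve. Only designs measured on at least 10 clusters were kept.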

Setting [1] is: designed as: OFF switch for flavin mononucleotide, no ligand.
The mark [2] stands for this setting: ligand present: flavin mononucleotide, designed as: OFF switch for flavin mononucleotide.
Where [3] appears, read: designed as: ON switch for flavin mononucleotide, no ligand.
[4] abbreviates: ligand present: flavin mononucleotide, designed as: ON switch for flavin mononucleotide.

For “ACAUACAUGAGGAUCACCCAUGUGGGAUCUUCCUCUAAAACUAAGGAUAUGUCAGUUGGUUAACUACAGAAGGUAGGUCGGAAC”, the “apparent Kd” value is, setting by setting: under setting [1], 313 nM; under setting [2], 306 nM.

As for “GAUUCGCAGUCGGCCGCCACUAACAUGAGCUGCUAGUUAUUAUCACAUGAGGAUCACCCAUGUCUUAGGACCGGGACAACCUGUU”, the “apparent Kd” value was 77.7 nM (designed as: ON switch for tryptophan, no ligand) and 71 nM (ligand present: tryptophan, designed as: ON switch for tryptophan).

Regarding “AAUUGAAACAGAGGUAUAUACGGACAUUACCGAGGACCGGUACGGCCGCCACUCGACCUAAAACAUGAGGAUCACCCAUGUAGCA”, the “apparent Kd” value (designed as: OFF switch for tryptophan, no ligand) stood at 13.1 nM and the “apparent Kd” value (ligand present: tryptophan, designed as: OFF switch for tryptophan) amounted to 13.6 nM.

On to “GCACACAUGAGUUAGGAUAUAUGUUGUGAGACAUGAGGAUCACCCAUGUGUGCAUUGCUUAUAAUAUAGAAGGAACCCAGGUCGGC”, for which the “apparent Kd” value reads like this: under setting [3], 25.5 nM; under setting [4], 17.1 nM.

As to “GGUCUACAUGAGGAUCACCCAUGUGAGUUCACGGCAGGAUAUGGGUGCCUUUUUAGGCUACCAGAAGGGCCCUCUG”, the “apparent Kd” value runs as follows: under setting [3], 38.1 nM; under setting [4], 19.2 nM.

As to “ACAACGUAACGAGGAUAUAAUCUAAAAGUUCGGUGACGUAGACAUGAGGAUCACCCAUGUUAGUAUUAGAAGGCGUUCGGCGGG”, the “apparent Kd” value runs as follows: under setting [1], 14.4 nM; under setting [2], 41.9 nM.

With “UCCCGCUGCACAGGAUAUUGGAAAAUACAUGAGGAUCACCCAUGUGCUUAUAUGAGGUCUGCCUCCAAGAAGGGUGAGAUAAUC”, the “apparent Kd” value under setting [1] was found to be 113 nM and the “apparent Kd” value under setting [2] came out at 89.6 nM.

For “UGCCCACAGGAGAAGGUGGCUCAACCAGAGCGCCAAGGAUAUCCGGAGUUACUCCUCACUACAUGAGGAUCACCCAUGUUUCAU”, the “apparent Kd” value by setting is: under setting [1], 71.5 nM; under setting [2], 54.6 nM.

With “CAGGAUCCGAAGAAGGGCAUCGGCCACAGGGCUGCAGGAUAUUCAAUUCAUGCAACAUGAGGAUCACCCAUGUAAUGGGCCGUU”, the “apparent Kd” value amounted to 27.5 nM under setting [1] and 22.3 nM under setting [2].

“GGUAUCGUAGGAUAUUAAUGUAGCCACAUGAGGAUCACCCAUGUAGUUCUAGUGGACCGUUAAGAAGGACGUGAUC”: the “apparent Kd” value reads like this: under setting [1], 66.1 nM; under setting [2], 82.8 nM.

As for “AAAUUAACGAAGAAGGCCUGACGACAUGACUACAUGAGGAUCACCCAUGUUGCAGCACAAUAUAAGGAGGAUAUUCGACAAGCU”, the “apparent Kd” value under setting [3] amounted to 10.2 nM and the “apparent Kd” value under setting [4] came to 6.86 nM.

With “CGAUCUGGCUAAGGAUAUCAAGUGCGCAUGGUUUGACAGCACAUGAGGAUCACCCAUGUAACGCAUGAGAAGGUAGGCACACAG”, the “apparent Kd” value under setting [1] was determined as 223 nM and the “apparent Kd” value under setting [2] was determined as 183 nM.

Consider “CCACCAACAGGAUAUACGCUGAGGUUUUCUAACGGUCAUGUACAUGAGGAUCACCCAUGUAGAAGGGUUGUAGG”, for which the “apparent Kd” value is, setting by setting: under setting [1], 37 nM; under setting [2], 55.6 nM.

As to “UGAACACUGUGAGGAUAUCCACAUGAGGAUCACCCAUGUUUCCUCAGUGAUGCUAUAGCUUCCACGGAGAAGGCACAUGUAAUC”, the “apparent Kd” value under setting [1] worked out at 31.2 nM and the “apparent Kd” value under setting [2] is 48.2 nM.

“GUUUUCAACUUGUAGGAUAUUUCUCACGAGACAUGAGGAUCACCCAUGUAGUGAACCAGGGAUCGAAAGAAGGACAUCAUGACGGU”: the “apparent Kd” value came to 75.2 nM under setting [3] and 49.9 nM under setting [4].

Take “UAUAAUGAAGGAUAUACAUGAGGAUCACCCAUGUUAGACUCUCAGUCGACAGUAAUCCGUAGAAGGUCAUGCCA”: the “apparent Kd” value was determined as 12.3 nM under setting [1] and 13.6 nM under setting [2].

Take “UUGCAAUAGUAGAAGGACCACUCAAGUGUGACGGUAGGAUAUACGGUACAUGAGGAUCACCCAUGUGAGACUACAGCCCUCUCC”: the “apparent Kd” value reads like this: under setting [1], 20 nM; under setting [2], 21.9 nM.

“AUAUUUUUGUAAUGACAUGAGGAUCACCCAUGUAUCAAUGUAAGAAGGAGGAAAUAAACACGAUCCUAGGAUAUUAGGUGAUUA”: the “apparent Kd” value amounted to 44.5 nM under setting [3] and 35.3 nM under setting [4].

For “UUUUACGCAAGUAAUUCCCGGGAACCGGAUACCAGCUCCUCCAACAGCCCUUGGCAGCCGACCACAUGAGGAUCACCCAUGUUUC”, the “apparent Kd” value worked out at 11.7 nM (designed as: OFF switch for theophylline, no ligand) and 19.3 nM (ligand present: theophylline, designed as: OFF switch for theophylline).

As to “AGGCCCUCACAUGAGGAUCACCCAUGUACGUACGCAGGUGGAAGAAGGCCGGUACAACCUAAUCCGGAGGAUAUUCGAAUUAAC”, the “apparent Kd” value came out at 372 nM under setting [1] and 199 nM under setting [2].

Consider “GUAGAACCGCAGAAGGCAUUGAUUCGAGAGCGAUGAGGAUAUGCUCGUCGACAUGAGGAUCACCCAUGUUUACGAUUGAGAUAU”, for which the “apparent Kd” value is 15.1 nM under setting [3] and 9.74 nM under setting [4].

As for “CCUGCAGGUCAGGAUAUCAUAUCUGGCUAACUAUGAGAAGGGACAACAUGAGGAUCACCCAUGUGGUGAUAACA”, the “apparent Kd” value under setting [1] is 666 nM and the “apparent Kd” value under setting [2] is 509 nM.

(Values after the EternaBench riboswitch data.)
